Data on 19 compounds can be found in ChEMBL document CHEMBL1142652, “5-(2-aminoethyl)dibenzo[c,h][1,6]naphthyridin-6-ones: variation of n-alkyl substituents modulates sensitivity to efflux transporters associated with multidrug resistance” (J Med Chem, 2005).

pIC50: −log10 of the molar value.

The test system of assay [1] is RPMI 8402. Nature of the assay: Inhibitory concentration against lymphoblast RPMI 8402 cell line was determined. It counts as functional, cell-based. The conditions noted are these: Homo sapiens. An outline of the steps:
(§1)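 MTT microtiter tetrazolium assay. Cells exposed continuously for 4 days to varying drug concentrations, MTT read at the end of day 4. An untreated control ran in each assay. IC50 taken; each assay done at least twice in six replicate wells. Sources: RPMI 8402 human lymphoblasts and CPT-resistant CPT-K5; P388 mouse leukemia and CPT-resistant TOP1-deficient P388/CPT45; KB3-1 with KBV-1 (MDR1) and KBH5.0 (BCRP, selected stepwise against Hoechst 33342).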

The next assay has as its system P388. Put plainly: Inhibitory concentration against P388 cell line in mouse leukemia was determine. It counts as functional, cell-based. In a few lines: as §1
In assay [2] the test system is RPMI 8402. Put plainly: Cytotoxicity against camptothecin-resistant RPMI 8402. The note with it: Homo sapiens. The class given is functional, cell-based. In a few lines: as §1
In assay [3] the test system is KB 3-1. Nature of the assay: Inhibitory concentration against KB3-1 cell line was determined. The class given is functional, cell-based. The note with it: Homo sapiens. An outline of the steps:
as §1

Assay [4] has as its target T1, DNA topoisomerase 1 (Homo sapiens) (UniProt P11387).
T1 sequence (whole entry): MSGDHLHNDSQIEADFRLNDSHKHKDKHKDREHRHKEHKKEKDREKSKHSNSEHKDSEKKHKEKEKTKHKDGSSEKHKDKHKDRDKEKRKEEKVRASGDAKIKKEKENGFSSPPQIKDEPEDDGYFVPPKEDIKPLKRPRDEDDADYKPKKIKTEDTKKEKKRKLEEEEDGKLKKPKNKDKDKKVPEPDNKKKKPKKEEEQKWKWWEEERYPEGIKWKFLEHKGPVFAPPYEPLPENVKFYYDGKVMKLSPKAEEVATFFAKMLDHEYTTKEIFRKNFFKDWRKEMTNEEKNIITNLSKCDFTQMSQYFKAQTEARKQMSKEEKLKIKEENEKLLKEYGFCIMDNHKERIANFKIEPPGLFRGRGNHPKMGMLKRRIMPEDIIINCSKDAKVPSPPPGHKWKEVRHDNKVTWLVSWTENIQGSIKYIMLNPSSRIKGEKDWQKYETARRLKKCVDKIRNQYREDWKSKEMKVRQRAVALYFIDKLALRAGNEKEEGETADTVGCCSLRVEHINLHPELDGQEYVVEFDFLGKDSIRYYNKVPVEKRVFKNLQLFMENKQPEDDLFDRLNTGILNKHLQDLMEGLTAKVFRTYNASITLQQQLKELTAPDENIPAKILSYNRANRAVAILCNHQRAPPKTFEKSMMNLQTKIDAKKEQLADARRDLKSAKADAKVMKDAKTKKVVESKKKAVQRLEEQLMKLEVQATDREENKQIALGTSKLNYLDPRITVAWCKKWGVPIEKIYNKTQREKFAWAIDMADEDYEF
Put plainly: Relative topoisomerase I-mediated plasmid DNA cleavage compared to topotecan. It counts as functional. An outline of the steps: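 Recombinant human topoisomerase I (T7-expressed in E. coli as a fusion protein). End-labeled plasmid YepG, CsCl-purified, incubated with drug and enzyme 30 min at 37 °C. Gel autoradiograms, typically 24 h exposure. Value is REC: concentration relative to topotecan (set at 1.0) that gives the same cleavage.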

In assay [5] the test system is KB 3-1. Nature of the assay: Inhibitory concentration against KBH5.0 cells overexpress BCRP. The class given is functional, cell-based. The note with it: Homo sapiens, KBH5.0 cell. An outline of the steps:
as §1

The nature of assay [6]: Inhibitory concentration against camptothecin-resistant variant of P388 cell line was determined. The class given is functional, cell-based, Mus musculus. An outline of the steps:
as §1

Assay [7] is described as follows: Inhibitory concentration against KB/V-1 cells overexpress MDR1. It counts as functional, cell-based. The conditions noted are these: Homo sapiens. An outline of the steps:
as §1

Take `COc1cc2c(=O)n(CCN3CCNCC3)c3c4cc5c(cc4ncc3c2cc1OC)OCO5`: the pIC50 in the assay with RPMI 8402 [1] is 7.05; in the assay on P388 it was 7.22; in the assay with RPMI 8402 [2] it was 5.57; in the assay on KB 3-1 [3], 7.00; with KB 3-1 [5], 6.28; in assay [6], 6.52. Further, the pIC50 in assay [7] was 5.72. Also, the Activity in assay [4] amounted to 4.3.

In the case of `COc1cc2c(=O)n(CCNCc3ccccc3)c3c4cc5c(cc4ncc3c2cc1OC)OCO5`, the pIC50 in the assay on RPMI 8402 [1] is 7.80; with P388 it was 7.80; in the assay with RPMI 8402 [2], 6.55; in the assay on KB 3-1 [3] it was 8.22; with KB 3-1 [5] it was 8.00; in assay [6], 6.74. In addition, the pIC50 in assay [7] was 7.46. In addition, the Activity in assay [4] is 0.5.

Consider `CC[C@@]1(O)C(=O)OCc2c1cc1n(c2=O)Cc2cc3c(CN(C)C)c(O)ccc3nc2-1` [TOPOTECAN], for which the negative logarithm of the IC50 (pIC50) was 7.68 in the assay on RPMI 8402 [1], under 5.00 in the assay with RPMI 8402 [2], 6.36 in the assay on KB 3-1 [5] and under 5.00 in assay [6].

On to `COc1cc2c(=O)n(CCN3CCN(C)CC3)c3c4cc5c(cc4ncc3c2cc1OC)OCO5`, for which the pIC50 was 6.52 with RPMI 8402 [1]; 6.64 in the assay with P388; 5.23 in the assay with RPMI 8402 [2]; 6.30 in the assay with KB 3-1 [3]; 6.40 in the assay on KB 3-1 [5]; 6.19 in assay [6]. The same compound showed a pIC50 in assay [7] of 5.60. Also, the Activity in assay [4] was 1000.

As to `COc1cc2c(=O)n(CCN)c3c4cc5c(cc4ncc3c2cc1OC)OCO5`, the pIC50 with RPMI 8402 [1] is 8.40; with P388 it was 8.52; with RPMI 8402 [2], 6.60; with KB 3-1 [3] it was 8.30; in the assay on KB 3-1 [5] it was 7.92; in assay [6] it was 7.57. The compound also showed a pIC50 in assay [7] of 7.82. For the same compound, in assay [4], the Activity was found to be 0.02.

Take `CCN(CCn1c(=O)c2cc(OC)c(OC)cc2c2cnc3cc4c(cc3c21)OCO4)C(C)C`: the pIC50 is 8.30 in the assay on RPMI 8402 [1]; 8.40 with P388; 6.51 in the assay on RPMI 8402 [2]; 8.52 with KB 3-1 [3]; 8.10 with KB 3-1 [5]; 6.92 in assay [6]. Also, in assay [7], the negative logarithm of the IC50 (pIC50) is 7.68. The compound further gave an Activity in assay [4] of 0.17.

Regarding `COc1cc2c(=O)n(CCN(C)C(C)C)c3c4cc5c(cc4ncc3c2cc1OC)OCO5`, the negative-log IC50 (pIC50) in the assay on RPMI 8402 [1] was 8.10; with P388, 8.22; in the assay with RPMI 8402 [2], 6.20; with KB 3-1 [3] it was 8.52; with KB 3-1 [5] it was 8.40; in assay [6], 7.15. In assay [7], this compound showed a pIC50 of 8.52. Besides, the Activity in assay [4] amounted to 0.03.

For `COc1cc2c(=O)n(CCN3CCCC3)c3c4cc5c(cc4ncc3c2cc1OC)OCO5`, the pIC50 in the assay on RPMI 8402 [1] is 8.52; in the assay with P388, 8.22; in the assay on RPMI 8402 [2] it was 6.41; with KB 3-1 [3], 8.52; with KB 3-1 [5], 8.40; in assay [6] it was 7.22. Moreover, the pIC50 in assay [7] is 8.10. Further, the Activity in assay [4] amounted to 0.3.

Take `COc1cc2c(=O)n(CCNC(C)C)c3c4cc5c(cc4ncc3c2cc1OC)OCO5`: the pIC50 was 8.52 with RPMI 8402 [1]; 9.00 in the assay on P388; 6.74 in the assay with RPMI 8402 [2]; 8.30 in the assay on KB 3-1 [3]; 8.22 with KB 3-1 [5]; 7.52 in assay [6]. The negative logarithm of the IC50 (pIC50) in assay [7] was 8.30. For the same compound, the Activity in assay [4] came to 0.3.

As to `COc1cc2c(=O)n(CCN(Cc3ccccc3)C(C)C)c3c4cc5c(cc4ncc3c2cc1OC)OCO5`, the negative logarithm of the IC50 (pIC50) with RPMI 8402 [1] is 6.52; with P388 it was 6.64; with RPMI 8402 [2] it was 5.23; with KB 3-1 [3], 6.10; with KB 3-1 [5] it was 6.30; in assay [6], 6.19. The pIC50 in assay [7] is 5.40. The compound also registered an Activity in assay [4] of 7.4.

As for `COc1cc2c(=O)n(CCN3CCCCC3)c3c4cc5c(cc4ncc3c2cc1OC)OCO5`, the pIC50 with RPMI 8402 [1] was 8.15; in the assay on P388, 8.22; in the assay on RPMI 8402 [2], 6.40; in the assay with KB 3-1 [3], 8.40; in the assay on KB 3-1 [5], 8.05; in assay [6], 7.30. The pIC50 in assay [7] is 7.89. This compound gave an Activity in assay [4] of 0.6.

For `CCN(CC)CCn1c(=O)c2cc(OC)c(OC)cc2c2cnc3cc4c(cc3c21)OCO4`, the pIC50 is 8.22 in the assay on RPMI 8402 [1]; 8.40 with P388; 6.07 in the assay on RPMI 8402 [2]; 8.40 with KB 3-1 [3]; 8.30 in the assay on KB 3-1 [5]; 6.82 in assay [6]. The negative logarithm of the IC50 (pIC50) in assay [7] is 7.82. In addition, the Activity in assay [4] came out at 1.4.

Consider `CNCCn1c(=O)c2cc(OC)c(OC)cc2c2cnc3cc4c(cc3c21)OCO4` [GENZ-644282], for which the pIC50 in the assay on RPMI 8402 [1] is 9.52; in the assay on P388 it was 9.52; in the assay with RPMI 8402 [2], 6.60; in the assay with KB 3-1 [3], 9.40; in the assay with KB 3-1 [5], 9.30; in assay [6] it was 7.15. Also, the pIC50 in assay [7] is 7.66. The Activity in assay [4] was 0.1 µM.

With `COc1cc2c(=O)n(CCN3CCC(C)CC3)c3c4cc5c(cc4ncc3c2cc1OC)OCO5`, the pIC50 is 7.52 in the assay with RPMI 8402 [1]; 7.85 in the assay with P388; 6.35 in the assay on RPMI 8402 [2]; 7.52 with KB 3-1 [3]; 7.40 with KB 3-1 [5]; 6.72 in assay [6]. For the same compound, the pIC50 in assay [7] is 7.30. This compound returned an Activity in assay [4] of over 100.

Take `COc1cc2c(=O)n(CCN(C)Cc3ccccc3)c3c4cc5c(cc4ncc3c2cc1OC)OCO5`: the pIC50 with RPMI 8402 [1] was 7.28; with P388, 7.42; in the assay with RPMI 8402 [2], 5.70; with KB 3-1 [3], 7.30; in the assay with KB 3-1 [5] it was 6.82; in assay [6], 6.35. Further, the pIC50 in assay [7] was 6.52. In assay [4], this compound showed an Activity of 15.8.

In the case of `COc1cc2c(=O)n(CCN(Cc3ccccc3)Cc3ccccc3)c3c4cc5c(cc4ncc3c2cc1OC)OCO5`, the pIC50 is 6.42 with RPMI 8402 [1]; 6.60 in the assay with P388; 5.71 with RPMI 8402 [2]; 6.52 in the assay with KB 3-1 [3]; 6.52 in the assay with KB 3-1 [5]; 6.30 in assay [6]. Moreover, in assay [7], the pIC50 is 6.44. This compound had an Activity in assay [4] of 15.

The compound `COc1cc2c(=O)n(CCN(C)C)c3c4cc5c(cc4ncc3c2cc1OC)OCO5` returned an Activity in assay [4] of 0.3. Moreover, the pIC50 in the assay with KB 3-1 [5] was 8.22; in assay [6], 6.64.

Take `COc1cc2c(=O)n(CCN(C(C)C)C(C)C)c3c4cc5c(cc4ncc3c2cc1OC)OCO5`: the pIC50 is 8.10 with RPMI 8402 [1]; 8.22 in the assay with P388; 6.22 in the assay with RPMI 8402 [2]; 8.30 in the assay on KB 3-1 [3]; 7.40 in the assay on KB 3-1 [5]; 6.70 in assay [6]. This compound showed a pIC50 in assay [7] of 7.40. The compound further had an Activity in assay [4] of 4.7.

With `COc1cc2c(=O)n(CCN3CCN(Cc4ccccc4)CC3)c3c4cc5c(cc4ncc3c2cc1OC)OCO5`, the pIC50 was 6.40 in the assay with RPMI 8402 [1]; 6.60 in the assay with P388; 6.15 with RPMI 8402 [2]; 6.30 in the assay on KB 3-1 [3]; 6.12 with KB 3-1 [5]; 6.70 in assay [6]. Moreover, in assay [7], the pIC50 was 6.15. The Activity in assay [4] is 1000.
